Assay results: publication PMC12137120 (Nature, 2025)
Numbering of substitutions follows the chain as printed.

Key:
[1] = target: T1, SHOC2(G290A)–NRAS(Q61R) (Homo sapiens, UniProt Q9UQ13, G290A); assay: TR-FRET assay with resistant mutant SHOC2; assay type: binding
T1 sequence (Q9UQ13 1-582 G290A): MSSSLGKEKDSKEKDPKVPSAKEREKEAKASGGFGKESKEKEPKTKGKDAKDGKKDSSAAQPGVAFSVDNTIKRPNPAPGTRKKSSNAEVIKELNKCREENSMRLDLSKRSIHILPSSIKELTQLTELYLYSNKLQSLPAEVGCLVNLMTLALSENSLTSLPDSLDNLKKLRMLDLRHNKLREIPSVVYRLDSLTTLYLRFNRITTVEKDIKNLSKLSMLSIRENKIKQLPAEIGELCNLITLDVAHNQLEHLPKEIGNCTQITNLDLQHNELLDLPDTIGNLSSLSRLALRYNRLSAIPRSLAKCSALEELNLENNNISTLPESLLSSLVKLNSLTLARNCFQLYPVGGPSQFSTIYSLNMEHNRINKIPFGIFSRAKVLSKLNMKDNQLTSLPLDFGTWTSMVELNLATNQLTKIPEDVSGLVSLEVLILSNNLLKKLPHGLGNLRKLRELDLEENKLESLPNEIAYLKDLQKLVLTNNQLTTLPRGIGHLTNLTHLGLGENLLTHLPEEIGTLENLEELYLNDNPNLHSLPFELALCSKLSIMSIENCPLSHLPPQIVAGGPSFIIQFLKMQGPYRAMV

[2] = target: T2, SHOC2(WT)–NRAS(Q61K) (Homo sapiens, UniProt Q9UQ13); assay: SHOC2–NRAS; assay type: cell-based
T2 sequence (Q9UQ13 1-582): T1 sequence (Q9UQ13 1-582 G290A) with A290G
Procedure, shortened: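 Monoclonal HEK 293T lines stably expressed full-length SHOC2–SmBiT with LgBiT–NRAS(Q61K); a SmBiT–128-aa linker–LgBiT line served as control. Cells were kept in DMEM with 10% FCS. 20,000 cells per well were seeded in medium with 0.1% FCS and held 2 h at 37 °C. Test compound was given for 4 h (seven-point 1:3, 30 µM to 40 nM). Medium was then replaced with phenol-red-free Opti-MEM plus NanoGlo Live substrate (1:60). n = 3 biological samples.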

[3] = test system: GTP-loaded RAS; assay: Active RAS pull-down assay; assay type: cell-based, human; conditions: Mel Juso and A375 cells, 30 µM, 2 h and 4 h
Procedure, shortened: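 Cells were treated with 30 µM test compound or DMSO for 2 h and 4 h, then lysed per the kit. 400 µg lysate was rotated with Raf-RBD beads for 1 h at 4 °C. Bound protein was eluted in 2× Laemmli buffer, boiled 5 min at 95 °C and immunoblotted alongside total lysates. Two independent experiments were run.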

[4] = target: T3, SHOC2 (80–582) (Homo sapiens, UniProt Q9UQ13); assay: SPR to assess affinity of low-molecular-weight ligands on immobilized SHOC2; assay type: binding; conditions: versus (R)-5
T3 sequence (Q9UQ13 80-582): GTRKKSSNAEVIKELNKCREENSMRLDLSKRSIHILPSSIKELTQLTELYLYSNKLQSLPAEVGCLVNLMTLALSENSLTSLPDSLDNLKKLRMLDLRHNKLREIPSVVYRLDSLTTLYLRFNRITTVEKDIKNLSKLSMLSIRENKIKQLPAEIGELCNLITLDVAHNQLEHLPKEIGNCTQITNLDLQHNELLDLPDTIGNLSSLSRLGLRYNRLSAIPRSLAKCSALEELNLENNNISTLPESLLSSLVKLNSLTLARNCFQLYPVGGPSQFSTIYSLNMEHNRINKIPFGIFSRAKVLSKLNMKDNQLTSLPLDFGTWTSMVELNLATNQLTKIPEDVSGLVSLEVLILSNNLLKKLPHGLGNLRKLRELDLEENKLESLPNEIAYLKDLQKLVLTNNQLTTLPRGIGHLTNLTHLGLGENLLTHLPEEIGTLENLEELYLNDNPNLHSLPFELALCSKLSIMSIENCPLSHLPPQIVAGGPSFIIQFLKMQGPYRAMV

[5] = test system: A375 cells; assay: Incucyte 3D cell proliferation; assay type: cell-based, human; conditions: BRAF(V600E) melanoma A375; twice-a-week treatment, 30 µM
Procedure, shortened: (§1)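 Cells were seeded in sextuplicate in ultralow-attachment round-bottom plates in 10% FCS medium, spun 3 min at 200g and left 24 h to form spheroids or aggregates. They were dosed with 30 µM test compound or DMSO twice weekly at 37 °C, 5% CO2, and imaged by Incucyte every 6 h for three weeks at ×10. Data are mean ± s.d., n = 6; two independent experiments.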

[6] = test system: MELJUSO cells; assay: Incucyte 3D cell proliferation; assay type: cell-based, human; conditions: RAS(Q61L) melanoma MELJUSO; twice-a-week treatment, 30 µM
Procedure, shortened: as §1

[7] = target: T4, SHOC2(G290A)–NRAS(Q61K) (Homo sapiens, UniProt Q9UQ13, G290A); assay: SHOC2; assay type: cell-based
T4 sequence (Q9UQ13 1-582 G290A): T1 sequence (Q9UQ13 1-582 G290A)
Procedure, shortened: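 HEK 293T cells were plated at 20,000 per well and incubated overnight at 37 °C, 5% CO2. They were then transiently transfected with SHOC2(G290A)–SmBiT and LgBiT–NRAS(Q61K) and incubated overnight again. Test compound was added for 4 h as a seven-point 1:3 series from 10 µM […], from stock in DMSO/H2O 90:10. NanoGlo Live substrate (1:60 in phenol-red-free Opti-MEM) was then added.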

[8] = test system: RAS mutant and RAS WT cell lines; assay: Incucyte 3D cell proliferation, panel of RAS mutant and RAS WT cell lines; assay type: cell-based, human; conditions: 30 µM
Procedure, shortened: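 For spheroid or aggregate formation, cells were seeded in sextuplicate in ultralow-attachment round-bottom plates in 10% FCS medium, centrifuged 3 min at 200g and left 24 h. They were treated with 30 µM test compound or DMSO at 37 °C, 5% CO2, and imaged on an Incucyte every 6 h for three weeks at ×10.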

[9] = test system: MELJUSO cells; assay: Immunoblot of MAPK signalling; assay type: cell-based, human
Procedure, shortened: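 MELJUSO cells were treated either with increasing doses for 24 h or with 30 µM over a time course. Lysis was in 1% Triton X-100/Tris-HCl pH 7.4/NaCl/EDTA buffer with phosphatase and protease inhibitors, then clearing at 13,000 rpm, 4 °C, 20 min and BCA protein assay. Immunoblots of the time course were quantified by densitometry as pCRAF/CRAF and pERK/ERK. Two independent experiments were run.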

[10] = test system: RAS mutant and wild-type cell lines; assay: Immunoblot of MAPK signalling in a panel of RAS mutant and wild-type cell lines; assay type: cell-based, human; conditions: 4 h, 30 µM
[11] = test system: A375 cells; assay: Immunoblot of MAPK signalling; assay type: cell-based, human; conditions: BRAF(mut) melanoma cells A375, 30 µM, time course
Procedure, shortened: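 A375 cells got 30 µM test compound and were collected at several time points. They were cleared at 13,000 rpm, 4 °C, 20 min, protein was quantified by BCA, and samples were immunoblotted. Two independent experiments were run.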

[12] = target: T5, SHOC2–NRAS(Q61R) (Homo sapiens, UniProt Q9UQ13); assay: TR-FRET competitive binding assay SHOC2–NRAS Q61R:GTP; conditions: versus (R)-5
T5 sequence (Q9UQ13 1-582): T1 sequence (Q9UQ13 1-582 G290A) with A290G

[13] = test system: Mel Juso cell line; assay: RNA-seq global transcriptome analysis; assay type: cell-based, human; conditions: 4 h and 24 h, 30 µM and 100 µM

Row | SMILES | activity in SHOC2(G290A)–NRAS(Q61R) TR-FRET [1] | activity in SHOC2(WT)–NRAS(Q61mut) NanoBiT assay [2] | RAS–GTP loading [3] | fold higher potency in SPR assay [4] [fold] | 3D cell proliferation [5] | 3D cell proliferation [6] | activity in SHOC2(G290A)–NRAS(Q61mut) NanoBiT assay [7] | 3D proliferation in wild-type RAS settings ([8]; including EGFRΔex19 cells) | 3D proliferation of RAS mutant models ([8]; prolonged treatment) | inhibited CRAF (phospho-S259) levels ([9]; MELJUSO, 30 µM, time course) | MEK and ERK phosphorylation ([9]; NRAS(Q61mut) melanoma cells MELJUSO, 24 h increasing doses) | MAPK signalling in EGFRΔex19 cells [10] | MAPK signalling in wild-type RTK/RAS or BRAF(V600E) mutant cell lines [10] | MAPK signalling in RAS mutant settings ([10]; Q61L, G12D and G12C mutant conditions) | pERK or pMEK inhibition [11] | fold higher potency in TR-FRET assay [12] [fold] | transcriptome changes, RAS/MAPK-associated genes [13] | MAPK signalling in all cell models tested [10]
1 | CC(C)(C(=O)O)[C@H](NC(=O)Cc1cccc(I)c1)c1ccc2oc(=O)[nH]c2c1 [Compound 6, (R)-3-(2-(3-iodophenyl)acetamido)-2,2-dimethyl-3-(2-oxo-2,3-dihydrobenzo[d]oxazol-5-yl)propanoic acid] | fully abolish compound 6 activity | selective displacement | unaffected | 10 | but not of BRAF(V600E) | suppressed the cell proliferation | no activity | none | anti-proliferative effects | increased levels | dose-dependent inhibition | only minor effects | no detectable effect | downregulated MAPK signalling | did not show any pERK or pMEK inhibition | 10 | dose-dependent and time-dependent modulation | 
2 | CC(C)(C(=O)O)[C@@H](NC(=O)Cc1cccc(I)c1)c1ccc2oc(=O)[nH]c2c1 [Compound 7, (S)-3-(2-(3-iodophenyl)acetamido)-2,2-dimethyl-3-(2-oxo-2,3-dihydrobenzo[d]oxazol-5-yl)propanoic acid] |  | no activity |  |  |  |  |  |  |  |  |  |  |  |  |  |  | no significant changes | inert
